Only some compounds are listed: those with a hit (about 4.9% of all), similar ones and a draw of the others.
NF-kB neuron act: NF-kB expression increase, human neuronal cells; NF-kB reporter expression; hits give high values; fold change at 12.5 µM; 190,000 tested, 1.6% active; in the data active = fold change above about 3.3
APP 5'UTR act: activates APP 5'UTR luciferase reporter. SH-SY5Y APP 5'UTR luciferase reporter, luminescence; zero percent = DMSO vehicle wells. activation, % at 2 µM. 190,000 tested, 1% active;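 active = activation above a set limit, based on mean plus 3 SD of controls, cut at about 140% in these data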
STAT3 activator: increases IL-6 driven STAT3 reporter signal; activation (% of control), % at 5.6 µM; U3A cells, IL-6 STAT3-luciferase reporter, luminescence; 100% = signal with IL-6 EC80 alone; 190,000 tested, 0.91% active;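 active = activation above the screen-wide mean of compound activation plus 3 SD, cut at about 130% in these data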
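Assay system – human STAT1-deficient U3A cells with stable STAT3-luciferase reporter · Also added – IL-6 (33 ng/mL) · Schedule – compound 1 h, then IL-6 6 h at 37 °C · Technique – reporter luminescence signal · Evaluation – % activation versus median of IL-6-stimulated wells · Benchmarks – IL-6-only wells as 100% reference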
STAT1 activator: activators of IFN-gamma induced STAT1 signaling | AID 932 | NIH 3T3 STAT1-luciferase reporter, luminescence; 100% = IFN-gamma alone, no compound | 200,000 tested, 2.6% active | activation (% of control), % at 5.5 µM;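 active = activation above the screen-wide mean activation plus 3 SD, cut at about 130% in these data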
STAT1 inh: STAT1 signaling inhibition | NIH 3T3 STAT1-luciferase reporter, IFN-gamma, luminescence | inhibition, % at 5.5 µM | 200,000 tested, 0.35% active | AID 920;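 active = inhibition above a set limit, the mean inhibition across all tested compounds plus 3 SD, cut at about 34% in these data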
STAT3 inh: STAT3 signaling inhibition; U3A cells, IL-6 STAT3-luciferase reporter, luminescence; host cell line lacks STAT1; inhibition, % at 5.5 µM; 190,000 tested, 0.89% active; AID 862;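 active = inhibition above the mean inhibition across all screened compounds plus 3 SD, cut at about 44% in these data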
A number is an active result; . = inactive; / = no result given.

SMILES	NF-kB neuron act	APP 5'UTR act	STAT3 activator	STAT1 activator	STAT1 inh	STAT3 inh
C/C(N)=C(/C#N)C(=O)CSc1nnc(-c2ccccc2Br)o1	5.5	198	.	138	.	.
CCC(CC)c1nnc(NC(=O)c2ccc3ccccc3n2)s1	4.9	.	152	152	.	.
COc1ccc(CCNC(=O)C(=O)NCc2cccs2)cc1OC	.	.	.	.	.	.
Cc1csc(NC(=O)/C=C/c2ccco2)n1	.	.	.	147.2	.	.
CSc1ccc(CNc2ccccn2)cc1	.	.	.	129	.	.
Cc1onc(-c2c(F)cccc2Cl)c1C(=O)OCn1nnc2ccccc2c1=O	5.6	.	.	.	.	.
N#C/C(=C/c1cccs1)c1nc2ccccc2[nH]1	.	.	.	144.6	.	.
COc1ccc(/C=N/NC(=O)c2ccc3c(c2)OCCO3)cc1[N+](=O)[O-]	.	.	.	.	.	.
CC1N/C(=C\C(=O)c2ccccc2)N(O)C1(C)C (stereo not drawn)	.	.	.	134.0	.	.
CC(=O)Nc1cccc(Oc2ccc(-c3noc(C)n3)cc2)c1	.	.	.	138	.	.
O=C(/C=C\Nc1ccc2c(c1)OCO2)c1cccs1	6.31	177.6	.	.	64.6	89.9
c1ccc(-c2cn3nc4c(nc3n2)CCCC4)cc1	.	148	.	.	53	87
OCCN(/C=N/c1nc(-c2ccc(Br)cc2)cs1)CCO	.	.	.	.	.	.
CCOC(=O)c1ccccc1NC(=O)c1n[nH]c(=O)c2ccccc12	3.7	.	.	.	.	.
Cc1ccc(-c2noc(-c3ccoc3C)n2)cc1	.	.	138	154	.	.
C/C(N)=C(/C#N)C(=O)CSc1cc(C)c2cc(C)cc(C)c2n1	.	.	.	.	.	.
NC(=O)c1cccc(C(N)=O)n1	.	.	.	.	.	.
COc1ccc(NC(=O)c2ccc3c(c2)OCO3)cc1[N+](=O)[O-]	.	.	.	139	.	.
CC(=O)Nc1ccccc1NC(=O)c1ccc(C)c(C)c1	/	.	.	.	.	.
O=C(Nc1cccc(F)c1)c1ccc(CSc2ccccc2)o1	.	.	.	.	.	.
COc1ccc(C(=O)NCCc2nnc3ccc(SCC(=O)Nc4cc(C)on4)nn23)cc1	.	.	.	.	.	.
O=C(Nc1ncc(Cc2cccc(Cl)c2)s1)C1CCCO1 (stereo not drawn)	.	.	.	.	.	.
CS(=O)(=O)N1CCc2cc(C(=O)OCC(=O)c3ccccc3)ccc21	4	.	.	156	.	.
Cc1onc(-c2ccccc2Cl)c1C(=O)Nc1nc2c(s1)CCCC2	.	.	.	.	.	.
O=C(Nc1cccc(F)c1)c1cccc(S(=O)(=O)N2CCOCC2)c1	.	.	.	.	.	.
SMILES	NF-kB neuron act	APP 5'UTR act	STAT3 activator	STAT1 activator	STAT1 inh	STAT3 inh
Cc1cccnc1Nc1nc(-c2ccc(O)c(O)c2)cs1	3.6	.	.	130	.	.
COc1ccccc1N/C=C/c1onc(C)c1[N+](=O)[O-]	.	141.9	.	.	76.0	87.1
Cc1ccc(NC(=O)CC2NCCNC2=O)cc1Cl (stereo not drawn)	.	.	.	.	.	.
O=C(Nc1ccc(N2CCOCC2)cc1)c1cc2ccccc2o1	.	.	.	171	.	.
C/C(NC(=O)c1cccs1)=C1\C(=O)C[C@@H]2[C@H]1C2(C)C	.	.	.	130	.	.
CN1CCN(CC(=O)Nc2ccccc2[N+](=O)[O-])CC1	5.5	.	.	.	.	.
CCN(CC)S(=O)(=O)c1cccc(NC(=O)c2cc3ccccc3o2)c1	.	.	.	.	.	.
COc1ccc(/C=C/C(=O)c2c(O)cc(C)oc2=O)c(OC)c1	4.09	.	.	138.2	.	.
Cc1cc(C)nc(N/N=C/c2ccc3c(c2)OCCO3)n1	.	.	.	.	.	.
COc1ccc(OCc2cccc(C(=O)O)c2)cc1	8.6	/	/	/	/	/
COC(=O)C1=C(C)N(CCc2c[nH]c3ccccc23)C(=O)/C1=C\N(C)C	.	.	.	.	.	.
[O-]/C(=C(\C(=S)Nc1ccc(SC(F)F)cc1)[n+]1ccccc1)c1ccc(Cl)cc1Cl	4.7	.	.	.	.	.
O=C(c1ccc2c(c1)OCCCO2)c1cccs1	3.97	140.0	.	.	.	.
C=CCSc1nnc(NC(=O)c2cccc(S(=O)(=O)N(C)c3ccccc3)c2)s1	.	.	.	.	.	.
Cc1nn(C)c(Sc2ccccc2N)c1[N+](=O)[O-]	.	.	.	.	.	.
COc1ccc(OCC(=O)N/N=C2\CCc3ccccc32)cc1	.	.	.	.	.	.
Cc1ccc(-n2[nH]c(=O)c(-c3ccccn3)c2C)cc1	.	.	.	.	76	88
CC(C)c1nnc(NC(=O)c2ccc(N3C(=O)CCC3=O)cc2)s1	.	.	.	136	.	.
Cc1cc(C)c2nc(NC(=O)c3cc(C)on3)sc2c1	.	.	.	.	.	.
CCOC(=O)c1cc2sccc2n1CC(=O)C(C)(C)C	.	.	.	.	.	.
CCNCCNC(=O)c1c(O)c2ccccc2n(CC)c1=O	.	.	.	.	.	.
CC(C(=O)Nc1ccc2c(c1)OCCO2)N(C)Cc1c(F)cccc1Cl (stereo not drawn)	.	.	.	.	.	.
Cc1nn(-c2ccccc2)c(N)c1N=Nc1ccc2ccccc2c1	3.9	.	.	140	.	.
Cc1cc2nc(N)sc2cc1C	.	.	.	.	.	.
Cc1ccc2c(c1)N(C(C)C(=O)NCc1cccs1)C(=O)CO2 (stereo not drawn)	.	.	.	.	.	.
SMILES	NF-kB neuron act	APP 5'UTR act	STAT3 activator	STAT1 activator	STAT1 inh	STAT3 inh
CCC(=O)Oc1ccc(-c2cnc3ccccc3n2)cc1	6.8	175	.	142	.	.
CC(=O)NC(Cc1ccccc1C)C(=O)NC1CCN(C(=O)c2cccc(C)c2)CC1 (stereo not drawn)	.	.	.	.	.	.
Cc1ccc(Nc2nc(CSc3nnc(-c4cccs4)o3)cs2)cc1	.	.	.	.	.	.
Cc1cc(=O)n2[nH]c(-c3ccc(F)cc3)cc2n1	.	.	.	.	.	.
Cc1cccc(NC(=O)c2ccoc2C)n1	.	.	.	.	.	.
COc1ccc(C(=O)Nc2ccc(C)cn2)c(OC)c1	.	.	.	.	82	105
Cc1nn(-c2nc3ccccc3[nH]2)c(=O)c2ccccc12	.	.	.	.	97	112

From PubChem BioAssay
